# Test results from article PMC10060059 (Thrombosis and Haemostasis, 2023).
# Where two headings read alike, the source gives them in different places. Marks after values point to notes of the source that are not given here.
# Legend:
# [1] = Six-month clinical follow-up; format: in vivo, human; conditions: 6-month follow-up
# How it was run: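 Bleedings (site, severity), thromboembolic events (site) and deaths were recorded. Two geriatricians blinded to PK/PD data classed bleeds as major or nonmajor clinically relevant, and minor bleeds were not systematically recorded. Rates were given per DOAC group.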
# thrombin generation = experiment: Thrombin generation on ST-Genesia; format: biochemical, human
# [2] = Rivaroxaban/apixaban plasma concentrations; format: in vivo, human; conditions: for Effect of creatinine clearance on Cmax, multivariate analysis / Effect of creatinine clearance on Cmax, univariate analysis / Effect of creatinine clearance on Cmin, multivariate analysis / Effect of creatinine clearance on Cmin, univariate analysis: per decrease of 10 mL/min
# [3] = cited from earlier work
# [4] = STG-ThromboScreen without thrombomodulin
# [5] = for halved concentrations, STG-ThromboScreen without thrombomodulin
# [6] = per decrease of 10 mL/min, STG-ThromboScreen without thrombomodulin
# [7] = CYP3A4/5 modulator in addition to amiodarone
# [8] = P-gp modulator in addition to amiodarone
# [9] = full dose: rivaroxaban 20 mg o.d., apixaban 5.0 mg b.i.d.
# [10] = reduced dose: rivaroxaban 15 mg o.d., apixaban 2.5 mg b.i.d.
# [11] = rivaroxaban 15 mg o.d., apixaban 2.5 mg b.i.d.
# [12] = 2.5 mg b.i.d. vs. 5 mg b.i.d., listed as apixaban
structure (smiles),measurement,setting,value
"O=C(NC[C@H]1CN(c2ccc(N3CCOCC3=O)cc2)C(=O)O1)c1ccc(Cl)s1 [Rivaroxaban, rivaroxaban]",death rate,[1],17.3%
same,thromboembolic event rate,[1],1.0%
same,"Effect of amiodarone on peak height at Tmin, multivariate",thrombin generation; [4],−44.6%** [−75.1; 23.2]
same,"Effect of amiodarone on peak height at Tmin, univariate",thrombin generation; [4],−52.2%
same,"Effect of heart failure on peak height at Tmax, multivariate",thrombin generation; [4],−22.3% [−45.0; 9.8]
same,"Effect of heart failure on peak height at Tmax, univariate",thrombin generation; [4],−36.6%
same,"Effect of heart failure on peak height at Tmin, multivariate",thrombin generation; [4],−12.7% [−37.7; 22.4]
same,"Effect of heart failure on peak height at Tmin, univariate",thrombin generation; [4],−31.4% [−52.2; −1.7]
same,"Effect of plasma concentrations on peak height at Tmax, multivariate",thrombin generation; [5],–5.0% ^a [−27.9; 25.2]
same,"Effect of plasma concentrations on peak height at Tmax, univariate",thrombin generation; [5],+23.9% ^a [−11.4; 73.2]
same,"Effect of plasma concentrations on peak height at Tmin, multivariate",thrombin generation; [5],+21.0% ^a [−4.0; 52.4]
same,"Effect of plasma concentrations on peak height at Tmin, univariate",thrombin generation; [5],+38.7% ^a [12.4;71.1]
same,"Effect of creatinine clearance on peak height at Tmax, multivariate",thrombin generation; [6],−16.4% ^b [−26.3; −5.0]
same,"Effect of creatinine clearance on peak height at Tmin, multivariate",thrombin generation; [6],−6.76% ^b [−15.5; 2.8]
same,"Effect of creatinine clearance on peak height at Tmin, univariate",thrombin generation; [6],−6.1% ^b [−16.2; 5.2 ]
same,"Effect of dose regimen on Cmax, multivariate analysis",[2]; 15 mg o.d. vs. 20 mg o.d.,29.4% ^a [−14.2; 95.2]
same,"Effect of dose regimen on Cmax, univariate analysis",[2]; 15 mg o.d. vs. 20 mg o.d.,+20.3% ^a [−16.7; +73.5]
same,"Effect of dose regimen on Cmin, multivariate analysis",[2]; 15 mg o.d. vs. 20 mg o.d.,−3.2% ^a [−35.1; 44.6]
same,"Effect of dose regimen on Cmin, univariate analysis",[2]; 15 mg o.d. vs. 20 mg o.d.,−3.8% ^a [−35.1; +42.6]
same,"Effect of dose regimen on Cmax, univariate analysis","[2]; 15 mg o.d. vs. 20 mg o.d., listed as rivaroxaban",+20.3%
same,"Effect of CYP3A4/5 modulator on Cmax, multivariate analysis",[2]; [7],+10.6% [−23.1; 58.9]
same,"Effect of CYP3A4/5 modulator on Cmax, univariate analysis",[2]; [7],+9.5% [−21.0; 51.6]
same,"Effect of CYP3A4/5 modulator on Cmin, multivariate analysis",[2]; [7],+43.1% [5.3; 94.3]
same,"Effect of CYP3A4/5 modulator on Cmin, univariate analysis",[2]; [7],+31.1% [−24.7; 72.2]
same,"Effect of P-gp inhibitor on Cmax, multivariate analysis",[2]; [8],−6.31% [−35.8; 36.6]
same,"Effect of P-gp inhibitor on Cmax, univariate analysis",[2]; [8],−9.95% [−35.3; 25.4]
same,"Effect of P-gp inhibitor on Cmin, multivariate analysis",[2]; [8],−8.7% [−34.2; 26.8]
same,"Effect of P-gp inhibitor on Cmin, univariate analysis",[2]; [8],−15.9% [−37.6; 13.5]
same,"Effect of amiodarone on Cmax, multivariate analysis",[2]; amiodarone intake,−26.1% ^b [−75.8; 125.5]
same,"Effect of amiodarone on Cmax, univariate analysis",[2]; amiodarone intake,+4.73% [−31.5; 60.2]
same,"Effect of amiodarone on Cmin, multivariate analysis",[2]; amiodarone intake,99.8% ^c [10.3; 262.0]
same,"Effect of amiodarone on Cmin, univariate analysis",[2]; amiodarone intake,+47.8% [−2.8; 109.4]
same,"Effect of amiodarone on Cmin, univariate analysis","[2]; amiodarone intake, listed as rivaroxaban",+47.8%
same,"Effect of female gender on Cmax, multivariate analysis",[2]; female gender,+11.8% [−20.8; 57.9]
same,"Effect of female gender on Cmax, univariate analysis",[2]; female gender,+12.2% [−17.7; 53.0]
same,"Effect of female gender on Cmin, multivariate analysis",[2]; female gender,−10.1% [−35.2; 22.3]
same,"Effect of female gender on Cmin, univariate analysis",[2]; female gender,−14.2% [−36.0; 15.1]
same,inter-individual variability of Cmax (coefficient of variation),[2]; [9],47%
same,inter-individual variability of Cmin (coefficient of variation),[2]; [9],37%
same,"Effect of creatinine clearance on Cmax, multivariate analysis",[2],+3.4% ^b [−7.6; 15.6]
same,"Effect of creatinine clearance on Cmax, univariate analysis",[2],+1.89% ^b [−8.2; 13.1]
same,"Effect of creatinine clearance on Cmin, multivariate analysis",[2],+5.0% ^b [−4.9; 16.0]
same,"Effect of creatinine clearance on Cmin, univariate analysis",[2],+8.1% ^b [−3.9; 15.8]
same,"Effect of creatinine clearance on Cmin, univariate analysis",[2]; listed as rivaroxaban,+8.1%
same,"Effect of ABCB1 3435C > T on Cmax, multivariate analysis",[2]; per mutated allele,+18.3% ^d [−10.9; 39.8]
same,"Effect of ABCB1 3435C > T on Cmax, univariate analysis",[2]; per mutated allele,+18.3% ^d [−5.3; 36.6]
same,"Effect of ABCB1 3435C > T on Cmin, multivariate analysis",[2]; per mutated allele,+10.4% ^d [−14.9; 30.1]
same,"Effect of ABCB1 3435C > T on Cmin, univariate analysis",[2]; per mutated allele,+16.9% ^d [−6.6; 31.0]
same,"Effect of ABCB1 3435C > T on Cmin, univariate analysis","[2]; per mutated allele, listed as rivaroxaban",+16.9%
same,inter-individual variability of Cmax (coefficient of variation),[2]; [10],49%
same,inter-individual variability of Cmin (coefficient of variation),[2]; [10],75%
same,median Cmax,"[2]; rivaroxaban 15 mg o.d., T1-T4, NVAF in-patients ≥80 years",251 ng/mL
same,patients above the 95th percentile of SmPC values at Tmin,[2]; [11],3.1%
same,patients below the 5th percentile of SmPC values at Tmin,[2]; [11],21.5%
same,inter-individual variability of Cmax and Cmin,[3]; Mueck et al's data,around 30%
"COc1ccc(-n2nc(C(N)=O)c3c2C(=O)N(c2ccc(N4CCCCC4=O)cc2)CC3)cc1 [Apixaban, apixaban]",death rate,[1],18.9%
same,thromboembolic event rate,[1],3.6%
same,association of ETP with DOAC concentrations,thrombin generation; STG-DrugScreen and STG-ThromboScreen without TM,ETP was associated with apixaban concentrations
same,"Effect of amiodarone on peak height at Tmax, multivariate",thrombin generation; [4],−26.0% [−91.8; 564.1]
same,"Effect of amiodarone on peak height at Tmax, univariate",thrombin generation; [4],+3.7% [−58.7; 160.1]
same,"Effect of amiodarone on peak height at Tmin, multivariate",thrombin generation; [4],−57.47% [−83.2; 7.9]
same,"Effect of amiodarone on peak height at Tmin, univariate",thrombin generation; [4],−37.2% [−60.0; −1.5]
same,"Effect of heart failure on peak height at Tmax, multivariate",thrombin generation; [4],−9.2% [−62.9; 122.6]
same,"Effect of heart failure on peak height at Tmax, univariate",thrombin generation; [4],−26.7% [−66.7; 61.4]
same,"Effect of heart failure on peak height at Tmin, multivariate",thrombin generation; [4],+0.84% [−30.8; 46.9]
same,"Effect of amiodarone on peak height at Tmin, univariate","thrombin generation; STG-ThromboScreen without thrombomodulin, listed as apixaban",−37.2%
same,"Effect of plasma concentrations on peak height at Tmax, multivariate",thrombin generation; [5],+86.8% ^a [−0.48; 250.5]
same,"Effect of plasma concentrations on peak height at Tmin, multivariate",thrombin generation; [5],+32.7% ^a [8.28; 62.59]
same,"Effect of plasma concentrations on peak height at Tmin, univariate",thrombin generation; [5],37.1% ^a 13.1; 66.2]
same,"Effect of creatinine clearance on peak height at Tmax, multivariate",thrombin generation; [6],+2.4% ^b [−17.9; 27.8]
same,"Effect of creatinine clearance on peak height at Tmax, univariate",thrombin generation; [6],+0.42% ^b [4.70; 36.9]
same,"Effect of creatinine clearance on peak height at Tmin, univariate",thrombin generation; [6],1.7% ^b [−10.7; 15.8]
same,"Effect of dose regimen on Cmax, multivariate analysis",[2]; 2.5 mg b.i.d. vs. 5 mg b.i.d.,+64.8% ^e [16.6; 132.9]
same,"Effect of dose regimen on Cmax, univariate analysis",[2]; 2.5 mg b.i.d. vs. 5 mg b.i.d.,+44.9% ^e [7.14; 96.1]
same,"Effect of dose regimen on Cmin, multivariate analysis",[2]; 2.5 mg b.i.d. vs. 5 mg b.i.d.,+54.8% ^e [6.65; 124.6]
same,"Effect of dose regimen on Cmin, univariate analysis",[2]; 2.5 mg b.i.d. vs. 5 mg b.i.d.,+45.6% ^e [4.7; 102.6]
same,"Effect of dose regimen on Cmax, multivariate analysis",[2]; [12],+64.8%
same,"Effect of dose regimen on Cmax, univariate analysis",[2]; [12],44.9%
same,"Effect of dose regimen on Cmin, multivariate analysis",[2]; [12],+54.8%
same,"Effect of dose regimen on Cmin, univariate analysis",[2]; [12],45.6%
same,"Effect of CYP3A4/5 modulator on Cmin, univariate analysis",[2]; [7],+20.8% [−9.8; 61.7]
same,"Effect of amiodarone on Cmax, multivariate analysis",[2]; amiodarone intake,+79.3% [5.5; 204.7]
same,"Effect of amiodarone on Cmax, univariate analysis",[2]; amiodarone intake,+43.5% [7.9; 90.9]
same,"Effect of amiodarone on Cmin, univariate analysis",[2]; amiodarone intake,+14.4% [−18.5; 60.5]
same,"Effect of amiodarone on Cmax, univariate analysis","[2]; amiodarone intake, listed as apixaban",+43.5%
same,"Effect of female gender on Cmax, multivariate analysis",[2]; female gender,+28.7% [−4.5; 73.4]
same,"Effect of female gender on Cmax, univariate analysis",[2]; female gender,+44.0% [7.4; 93.1]
same,"Effect of female gender on Cmin, univariate analysis",[2]; female gender,+15.7% [−14.9; 57.1]
same,"Effect of female gender on Cmax, univariate analysis","[2]; female gender, listed as apixaban",+44.0%
same,inter-individual variability of Cmax (coefficient of variation),[2]; [9],47%
same,inter-individual variability of Cmin (coefficient of variation),[2]; [9],68%
same,"Effect of creatinine clearance on Cmax, multivariate analysis",[2],+4.5% ^b [−3.0; 11.4]
same,"Effect of creatinine clearance on Cmax, univariate analysis",[2],+3.3% ^b [−4.28; 10.31]
same,"Effect of creatinine clearance on Cmin, multivariate analysis",[2],+4.5% ^b [−4.9; 13.1]
same,"Effect of creatinine clearance on Cmin, univariate analysis",[2],+4.6% ^b [−4.2; 12.7]
same,"Effect of ABCB1 3435C > T on Cmax, multivariate analysis",[2]; per mutated allele,+10.1% ^d [−8.3; 25.3]
same,"Effect of ABCB1 3435C > T on Cmax, univariate analysis",[2]; per mutated allele,+2.1% ^d [−18.7; 19.3]
same,"Effect of ABCB1 3435C > T on Cmin, univariate analysis",[2]; per mutated allele,+14.8% ^d [−4.1; 30.3]
same,"Effect of ABCB1 3435C > T on Cmin, univariate analysis","[2]; per mutated allele, listed as apixaban",+14.8%
same,inter-individual variability of Cmax (coefficient of variation),[2]; [10],46%
same,inter-individual variability of Cmin (coefficient of variation),[2]; [10],61%
same,patients above the 95th percentile of SmPC values at Tmin,[2]; [11],9.7%
same,patients below the 5th percentile of SmPC values at Tmin,[2]; [11],9.7%
same,median Cmax,[3]; ARISTOTLE patients (median age 70 years) receiving 2.5 mg b.i.d.,123 ng/mL
same,inter-individual variability of concentrations,"[3]; SmPC, ARISTOTLE data set, mean age 70 years",around 30%
